From PubChem BioAssay
In the library only some 3.1% were active in any assay of this set; here they are far more common.
E-sel inducer: E-selectin induction on HUVECs. HUVEC E-selectin immunofluorescence imaging; normalized: neutral wells 0, TNF-alpha wells 100. P16581. AID 686992. 0.37% of 260,000 active. activation, % at 7.58 µM;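 active = mean E-selectin-positive cell signal at least 10% of the positive control, reached in at least 60% of replicates, without over 20% cell loss; inconclusive = no rule given, readout overlaps actives, possibly toxicity-flagged; inactive = the rest, including those meeting only one limit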
Target sequence (P16581 whole entry, looked up): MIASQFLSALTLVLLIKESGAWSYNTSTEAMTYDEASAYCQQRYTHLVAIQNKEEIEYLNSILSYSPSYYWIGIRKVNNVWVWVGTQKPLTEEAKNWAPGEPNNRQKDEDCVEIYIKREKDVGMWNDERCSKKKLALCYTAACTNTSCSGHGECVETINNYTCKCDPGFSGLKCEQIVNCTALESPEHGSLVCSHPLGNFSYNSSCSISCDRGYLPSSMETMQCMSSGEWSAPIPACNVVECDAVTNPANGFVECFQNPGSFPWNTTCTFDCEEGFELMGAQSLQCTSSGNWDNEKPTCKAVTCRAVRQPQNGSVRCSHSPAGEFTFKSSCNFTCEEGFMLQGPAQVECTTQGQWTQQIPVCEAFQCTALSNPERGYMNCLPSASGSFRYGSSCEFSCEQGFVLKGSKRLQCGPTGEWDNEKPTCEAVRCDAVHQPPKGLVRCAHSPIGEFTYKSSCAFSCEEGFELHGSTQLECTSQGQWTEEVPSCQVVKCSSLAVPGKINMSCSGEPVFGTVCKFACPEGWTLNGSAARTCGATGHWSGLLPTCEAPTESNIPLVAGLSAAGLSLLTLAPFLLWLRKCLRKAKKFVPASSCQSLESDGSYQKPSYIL
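Test system: HUVEC; input: 3,000 HUVEC/well; measured by: immunofluorescence imaging; read-out: % PE-positive cells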
DENV2 CPE: DENV2-induced cell death inhibition; CPE inhibition, % at 9.99 µM; 1.7% of 350,000 active; DENV2-infected cells, cytopathic effect rescue, plate reader; in the data active = CPE inhibition above about 20%, passing the limit was not always enough; inconclusive = no clear call, values can overlap the other calls; tested in BHK-21 cells
Cneo AK release: causes C. neoformans cell lysis | adenylate kinase release luminescence, 4 h; normalised: neutral wells 0, clomiphene wells 100 | lysis activity, % at 15 µM | 0.2% of 360,000 active;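 active = mean lysis activity across replicates of at least 80%, whatever share of replicates individually reach that level; inactive = mean lysis activity below 80%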
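Assay system: C. neoformans cells. Amount: yeast cell density of 5 × 10^6 cells/mL. Technique: AK luminescence. Buffer or medium: YPD. Times: static 4 h at 37 °C with compound, 1 h detection. Dosing: single-point compound dose. Read-out: lysis from increased AK signal.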
miR-122 sensor: inhibitors of miR-122 in Huh7 cells | activation (reporter increase), % at 12.5 µM | Huh7 miR-122 Renilla luciferase sensor, 48 h; neutral wells = 0, positive control = 100 | 0.3% of 340,000 active | AID 602342;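 active = mean replicate activation score at least 90 and every replicate individually at or above 90; inconclusive = only one of the two criteria met; inactive = neither criterion met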;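 note: higher luciferase means less miR-122 activity so hits act as miR-122 inhibitors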
Ecoli rRNA inh: selective bacterial rRNA inhibition in E. coli; E. coli WT GFP vs humanized-ribosome RFP mutants, fluorescence, 24 h; active compounds read low; DMSO median 0, no signal -100; 1.6% of 350,000 active; GFP signal change (wild-type ribosome), % (test concentration not listed);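 active = significant combined selectivity score with lowered wild-type GFP, culture density cut under 30%, mutant RFP and density less affected; inactive = any of these conditions unmet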
Numbers stand for hits; ! = repeats disagree; [ ] = another dose, or the depositor's remark.

What do the screens show for `CC(=O)Nc1ccc2c(c1)CC(=O)N(C)C[C@H](C)[C@H](CN(C)C(C)=O)O2`?
Ecoli rRNA inh: inactive

How did COc1ccc2c3c([nH]c2c1)[C@H](CO)N(C(=O)CC1CC1)CC31CCN(Cc2cccnc2)CC1 do in these assays?
E-sel inducer: inactive; DENV2 CPE: inactive; Ecoli rRNA inh: inactive

Results for C[C@H](CO)N1C[C@H](C)[C@H](CN(C)C)Oc2c(NC(=O)Nc3cccc4ccccc34)cccc2C1=O ?
DENV2 CPE: 33.6; Ecoli rRNA inh: inactive

Results for Oc1ccc(N=Nc2n[nH]c(-c3ccc(Cl)cc3)n2)cc1 ?
DENV2 CPE: inactive; Cneo AK release: inactive; miR-122 sensor: inactive; Ecoli rRNA inh: -18

How did CCC(=O)Nc1ccc2c(c1)OC[C@H](C)N(C(=O)c1ccccc1F)C[C@H](C)[C@@H](OC)CN(C)C2=O do in these assays?
E-sel inducer: inactive; DENV2 CPE: 22; Cneo AK release: inactive; miR-122 sensor: inactive; Ecoli rRNA inh: inactive

Results for CCCN(C)C[C@@H]1OCCCC[C@H](C)Oc2ccc(NC(=O)C3CCCCC3)cc2C(=O)N([C@H](C)CO)C[C@@H]1C ?
E-sel inducer: inactive; Ecoli rRNA inh: inactive

Results for CN(CC(=O)Nc1ccc(F)cc1)CC(=O)N1CCc2ccccc21 ?
E-sel inducer: inactive; DENV2 CPE: inconclusive; Cneo AK release: inactive; miR-122 sensor: inactive; Ecoli rRNA inh: inactive

What do the screens show for `COc1ccc2c3c([nH]c2c1)[C@H](CO)N(C(=O)Nc1c(C)noc1C)CC31CN(CC2CC2)C1`?
Ecoli rRNA inh: inactive

Results for C[C@H](CO)N1C[C@H](C)[C@@H](CN(C)C(=O)Nc2cccc3ccccc23)Oc2ccc(NC(=O)CCC(F)(F)F)cc2CC1=O ?
E-sel inducer: inactive; DENV2 CPE: inactive; Cneo AK release: inactive; miR-122 sensor: inactive; Ecoli rRNA inh: inactive

Results for CN(C)c1ccc(P(=O)(OCc2ccccc2)C(O)c2ccc(Cl)cc2)cc1 (centres undefined) ?
E-sel inducer: inactive; DENV2 CPE: inactive; Cneo AK release: inactive; miR-122 sensor: inactive; Ecoli rRNA inh: inactive

Results for COc1ccc(NC(=O)COc2ccc(C(=O)OCC(=O)N(C(C)C)C(C)C)cc2OC)cc1 ?
Cneo AK release: inactive; Ecoli rRNA inh: -27.3

How did COc1ccc(S(=O)(=O)N(C)C[C@H]2Oc3ncc(C#CC4(O)CCCC4)cc3C(=O)N([C@H](C)CO)C[C@H]2C)cc1 do in these assays?
E-sel inducer: inactive; DENV2 CPE: inactive; Cneo AK release: inactive; miR-122 sensor: inactive; Ecoli rRNA inh: inactive

Results for CCOc1ccc(C2=CC(=O)C[C@H](c3ccc(OC)cc3)C2)cc1 ?
E-sel inducer: inactive; DENV2 CPE: 26.0; Cneo AK release: inactive; Ecoli rRNA inh: inactive

What do the screens show for `C=CCOC(=O)c1cn(CC)c2nc(C)ccc2c1=O`?
E-sel inducer: inactive; Cneo AK release: inactive; miR-122 sensor: inactive; Ecoli rRNA inh: -25

Results for O=C(N/N=C/c1ccc(O)cc1)c1cc(-c2ccc3c(c2)OCO3)n[nH]1 ?
DENV2 CPE: inactive; Cneo AK release: inactive; miR-122 sensor: inactive; Ecoli rRNA inh: inactive

What do the screens show for `C[C@@H]1CN([C@H](C)CO)C(=O)c2cc(C#CC3CCCC3)cnc2O[C@H]1CN(C)C(=O)c1ccncc1`?
E-sel inducer: inactive; DENV2 CPE: inactive; Cneo AK release: inactive; miR-122 sensor: inactive; Ecoli rRNA inh: inactive

Results for CCCC(=O)N1CC2(CN(C(=O)CC3CC3)C2)c2c(n(C)c3cc(OC)ccc23)[C@H]1CO ?
E-sel inducer: inactive; DENV2 CPE: inactive; Ecoli rRNA inh: inactive

How did CC(=NNC(=O)c1ccncc1)c1cccc(Cl)c1 do in these assays?
E-sel inducer: inactive; DENV2 CPE: inactive; Cneo AK release: inactive; miR-122 sensor: inactive; Ecoli rRNA inh: inactive

What do the screens show for `COc1ccccc1CC(Cc1nc2ccccc2[nH]1)c1nc2ccccc2[nH]1` (centres undefined)?
E-sel inducer: 176; DENV2 CPE: inactive; Ecoli rRNA inh: inactive

How did O=C(NCCN1CCC(n2c(=O)[nH]c3ccccc32)CC1)c1ccc2ccccc2c1 do in these assays?
E-sel inducer: inactive; DENV2 CPE: inactive; Ecoli rRNA inh: inactive

How did CC(C)NC(=O)Nc1cccc2c1O[C@H](CN(C)C(=O)Nc1ccccc1)[C@@H](C)CN([C@@H](C)CO)C2=O do in these assays?
E-sel inducer: inactive; DENV2 CPE: 47.5; Cneo AK release: inactive; miR-122 sensor: inactive; Ecoli rRNA inh: inactive

How did COc1ccc(-c2oc3ccc(-c4cc(OC)c(OC)c(OC)c4)cc3c2-c2ccc(OC)nc2)cc1 do in these assays?
E-sel inducer: inactive; DENV2 CPE: 80; Cneo AK release: inactive; miR-122 sensor: inactive; Ecoli rRNA inh: inactive

How did C[C@H]1CCCCO[C@H](CN(C)Cc2ccc(C(F)(F)F)cc2)[C@@H](C)CN([C@@H](C)CO)C(=O)c2cc(NS(=O)(=O)c3ccccc3)ccc2O1 do in these assays?
E-sel inducer: inactive; DENV2 CPE: inactive; Cneo AK release: inactive; miR-122 sensor: inactive; Ecoli rRNA inh: inactive

What do the screens show for `CC1(C)N([O-])C(c2cccs2)=C[N+]1=O`?
Cneo AK release: inactive; miR-122 sensor: 103.0

Results for O=C(c1ccccc1)C1CC1c1ccccc1 (centres undefined) ?
E-sel inducer: inactive; DENV2 CPE: inactive; Cneo AK release: inactive; miR-122 sensor: inactive; Ecoli rRNA inh: inactive

How did Cc1[nH]nc(-c2ccc(O)cc2O)c1Oc1ccccc1 do in these assays?
DENV2 CPE: inactive; Cneo AK release: inactive; miR-122 sensor: inactive; Ecoli rRNA inh: -13

Results for C[C@H](CO)N1C[C@H](C)[C@H](CN(C)Cc2ccccc2)Oc2ccc(NC(=O)CCCCCC(=O)Nc3ccccc3N)cc2CC1=O ?
E-sel inducer: inactive; DENV2 CPE: 58; Cneo AK release: inactive; miR-122 sensor: inactive; Ecoli rRNA inh: inactive

How did CCN(CC)S(=O)(=O)c1cc(NS(=O)(=O)c2cccc(Cl)c2Cl)ccc1C do in these assays?
E-sel inducer: inactive; DENV2 CPE: inactive; Cneo AK release: inactive; miR-122 sensor: inactive; Ecoli rRNA inh: -38

Results for C[C@@H]1CN([C@@H](C)CO)C(=O)c2cc(NC(=O)CCC(F)(F)F)ccc2O[C@@H](C)CCCCO[C@@H]1CN(C)CC1CCCCC1 ?
E-sel inducer: inactive; DENV2 CPE: inactive; Cneo AK release: inactive; miR-122 sensor: inactive; Ecoli rRNA inh: inactive
